Converted amounts (≈) assume the structure as drawn.
Legend:
Assay type in all cases: functional, cell-based
Settings in all cases: Oryctolagus cuniculus
PRK [1] = test: Concentration required to reduce HSV-2 induced cytopathogenicity by 50% in primary rabbit kidney (PRK) cells; 7-40
PRK [2] = test: Concentration required to reduce HSV-1 induced cytopathogenicity by 50% in primary rabbit kidney (PRK) cells; 1-1.5
PRK [3] = test: Concentration required to reduce HSV-1(KOS) induced cytopathogenicity by 50% was measured
How it was run: (§1)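 PRK cell cultures infected with 100 CCID50 HSV-1 (KOS), then given varying compound concentrations right after virus adsorption, without added nucleoside.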

PRK [4] = test: Concentration required to reduce TK-HSV-1 (B2006) induced cytopathogenicity by 50% in primary rabbit kidney (PRK) cells
PRK [5] = test: Concentration required to reduce HSV-1(KOS) induced cytopathogenicity by 50% was measured by the addition of [Me-3H]-dThd
PRK [6] = test: Concentration required to inhibit incorporation of [1,'2'-3H]dUrd into DNA of primary rabbit kidney (PRK) cells by 50%
How it was run: (§2)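 Uninfected primary rabbit kidney cells; IC50 = concentration reducing incorporation of [Me-3H]dThd or [1',2'-3H]dUrd into host cell DNA by 50%.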

PRK [7] = test: Compound was evaluated for antiviral activity in rabbit kidney cells infected with vaccinia virus
PRK [8] = test: Concentration required to inhibit incorporation of [Me-3H]-dThd into DNA of primary rabbit kidney (PRK) cells by 50%; how it was run: as §2
PRK [9] = test: Concentration required to reduce HSV-1(KOS) induced cytopathogenicity by 50% was measured by the addition of [1,'2'-3H]dUrd
How it was run: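 HSV-1 (KOS) cytopathogenicity in PRK cells (100 CCID50 inoculum) with dThd or dUrd, unlabelled, added together with test compound at 100 μg/mL final, the highest level not itself inhibiting virus replication. CPE scored at 100% destruction in untreated infected controls; IC50 = concentration halving cytopathogenicity.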

PRK [10] = test: Concentration required to reduce HSV-1(KOS) induced cytopathogenicity primary rabbit kidney by 50% was measured by the addition of [Me-3H]-dThd
PRK [11] = test: Concentration required to reduce HSV-1(KOS) induced cytopathogenicity in primary Rabbit by 50%
How it was run: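 Confluent primary rabbit kidney cell cultures inoculated with 100 CCID50 HSV-1 (KOS); varying compound concentrations added immediately after virus adsorption. Cytopathogenicity scored once virus-infected untreated controls reached 100% cell destruction; IC50 = concentration reducing cytopathogenicity by 50%.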

PRK [12] = test: Concentration required to reduce HSV-1(KOS) induced cytopathogenicity primary rabbit kidney by 50% was measured by the addition of [1,'2'-3H]dUrd
PRK [13] = test: Concentration required to reduce HSV-1(KOS) induced cytopathogenicity by 50%; how it was run: as §1
PRK [14] = test: Concentration required to reduce HSV-2 induced cytopathogenicity by 50% in primary rabbit kidney (PRK) cells; 10-150
PRK [15] = test: Concentration required to reduce HSV-1 induced cytopathogenicity by 50% in primary rabbit kidney (PRK) cells; 2-4
PRK [16] = test: Concentration required to reduce HSV-1 induced cytopathogenicity by 50% in primary rabbit kidney (PRK) cells; 4-10
PRK [17] = test: Concentration required to reduce HSV-2 induced cytopathogenicity by 50% in primary rabbit kidney (PRK) cells; 2-4
PRK [18] = test: Concentration required to reduce HSV-1 induced cytopathogenicity by 50% in primary rabbit kidney (PRK) cells
PRK [19] = test: Concentration required to reduce HSV-2 induced cytopathogenicity by 50% in primary rabbit kidney (PRK) cells; 0.2-0.4

For `C#CCOc1cn([C@H]2C[C@H](O)[C@@H](CO)O2)c(=O)[nH]c1=O`, which IC50 (PRK [1]) is on record?
The IC50 was 19 µg/mL (≈ 67.3 µM).

And the IC50 (PRK [2])?
Its IC50 is 1 µg/mL (≈ 3.54 µM).

And the IC50 (PRK [3])?
The IC50 was 0.7 µg/mL (≈ 2.48 µM).

What about the IC50 (PRK [4]) of the same compound?
The IC50 was over 200 µg/mL.

And the IC50 (PRK [5])?
Its IC50 is 400 µg/mL (≈ 1420 µM).

And the IC50 (PRK [6])?
Its IC50 is 100 µg/mL (≈ 354 µM).

What about the IC50 (PRK [7]) of the same compound?
The IC50 was 20 µg/mL (≈ 70.9 µM).

What about the IC50 (PRK [8]) of the same compound?
Its IC50 is 200 µg/mL (≈ 709 µM).

What about the IC50 (PRK [9]) of the same compound?
The IC50 was 40 µg/mL (≈ 142 µM).

For `O=c1[nH]c(=O)n([C@H]2C[C@H](O)[C@@H](CO)O2)cc1F` [FLOXURIDINE], which IC50 (PRK [10]) is on record?
The IC50 was over 400 µg/mL.

What about the IC50 (PRK [11]) of the same compound?
Its IC50 is 1 µg/mL (≈ 4.06 µM).

And the IC50 (PRK [12])?
The IC50 was 10 µg/mL (≈ 40.6 µM).

`N#Cc1cn([C@H]2C[C@H](O)[C@@H](CO)O2)c(=O)[nH]c1=O` was tested. Which IC50 (PRK [6]) did it give?
The IC50 was 8 µg/mL (≈ 31.6 µM).

And the IC50 (PRK [8])?
The IC50 was over 400 µg/mL.

What does the source list for `N#CCOc1cn([C@H]2C[C@H](O)[C@@H](CO)O2)c(=O)[nH]c1=O`?
IC50 (PRK [13]): 1.5 µg/mL (≈ 5.3 µM); IC50 (PRK [14]): 10 µg/mL (≈ 35.3 µM); IC50 (PRK [4]): > 400 µg/mL; IC50 (PRK [5]): > 400 µg/mL; IC50 (PRK [6]): > 400 µg/mL; IC50 (PRK [7]): 150 µg/mL (≈ 530 µM); IC50 (PRK [15]): 2 µg/mL (≈ 7.06 µM); IC50 (PRK [8]): 400 µg/mL (≈ 1410 µM); IC50 (PRK [9]): > 400 µg/mL

With `Nc1ncnc2c1ncn2[C@@H]1O[C@H](CO)[C@@H](O)[C@@H]1O` [VIDARABINE] as the compound, how does the IC50 (PRK [3]) read?
Its IC50 is 4 µg/mL (≈ 15 µM).

What about the IC50 (PRK [4]) of the same compound?
Its IC50 is 10 µg/mL (≈ 37.4 µM).

What about the IC50 (PRK [5]) of the same compound?
Its IC50 is 1 µg/mL (≈ 3.74 µM).

And the IC50 (PRK [6])?
Its IC50 is 10 µg/mL (≈ 37.4 µM).

And the IC50 (PRK [16])?
The IC50 was 7 µg/mL (≈ 26.2 µM).

What about the IC50 (PRK [7]) of the same compound?
Its IC50 is 0.4 µg/mL (≈ 1.5 µM).

What about the IC50 (PRK [17]) of the same compound?
Its IC50 is 3 µg/mL (≈ 11.2 µM).

What about the IC50 (PRK [8]) of the same compound?
The IC50 was 20 µg/mL (≈ 74.8 µM).

And the IC50 (PRK [9])?
Its IC50 is 1 µg/mL (≈ 3.74 µM).

`O=c1[nH]c(=O)n([C@H]2C[C@H](O)[C@@H](CO)O2)cc1I` [IDOXURIDINE] was tested. Which IC50 (PRK [4]) did it give?
Its IC50 is 200 µg/mL (≈ 565 µM).

And the IC50 (PRK [18])?
Its IC50 is 0.1 µg/mL (≈ 0.282 µM).

And the IC50 (PRK [6])?
Its IC50 is 0.3 µg/mL (≈ 0.847 µM).

What about the IC50 (PRK [7]) of the same compound?
Its IC50 is 0.4 µg/mL (≈ 1.13 µM).

And the IC50 (PRK [19])?
Its IC50 is 0.2 µg/mL (≈ 0.565 µM).

And the IC50 (PRK [8])?
Its IC50 is 1 µg/mL (≈ 2.82 µM).
